Measurements from different studies.
Each line is one published result; the experiments were not run side by side.
Organism: Bacillus subtilis
Read-out: microbial growth

The MIC of O=C(O)CN1C(=O)/C(=C/c2ccc(-c3ccc(N(c4ccccc4)c4ccccc4)cc3)c3ccccc23)SC1=S is reported as 500 µg/mL (broth dilution; ATCC6633).
The MIC of CN(/N=C/c1cn(-c2ccc(C(=O)O)cc2)nc1-c1ccc(F)cc1)c1ccccc1 is reported as 12.5 µg/mL (ATCC6623).
C[C@@H](O)[C@H]1C(=O)N2C(C(=O)O)=C(S[C@@H]3CN[C@H](C(=O)N(C)C)C3)[C@H](C)[C@H]12 gave an MIC of 0.0625 µg/mL (broth dilution; 24 h).
C/C=C(\C)c1cc(O)c(C)c(OC(=O)c2c(C)c(Cl)c(O)c(Cl)c2O)c1 has an MIC of 2 µg/mL (broth dilution; BS01).
With CC1=NN(CNC(=O)c2ccccc2)C(=O)C1=NNn1c(-c2ccccc2)nc2ccccc2c1=O the MIC was 51.9 µM (broth dilution; 24 h).
For C[n+]1c(/C=C/c2c[nH]c3ccccc23)cc(/C=C2\Sc3ccccc3N2CCCN2CCCC2)c2ccccc21.[I-], the MIC was 2 µg/mL (broth dilution; 168).
For O=C(O)c1ccc(-n2cc(/C=N/Nc3cc(F)ccc3F)c(-c3cccc(F)c3)n2)cc1, the MIC was 6.25 µg/mL (ATCC6623).
COc1cc(O)c2c(c1)/C=C/C[C@H](O)[C@H](O)C(=O)/C=C/C[C@H](C)OC2=O has an MIC of greater than 500 µg/mL.
With O=C(O)c1ccc(-n2cc(/C=N/Nc3cccc(Cl)c3F)c(-c3ccc(F)cc3)n2)cc1 the MIC was 3.12 µg/mL (ATCC6623).
The MIC of Clc1ccc(NCc2ccc(Oc3ccccn3)cc2)cc1 is reported as greater than 6.2 µg/mL.
CCCCCCCCCCCCOC(=O)c1cc(O)c(O)c(O)c1 has an MIC of 25 to 50 µM (broth dilution; ATCC6633).
CCCC[P+](/C=C(/c1ccccc1)c1cc(Cl)ccc1OC)(CCCC)CCCC gave an MIC of 1 µM (21 h).
CN[C@H](CC(C)C)C(=O)N[C@H]1C(=O)N[C@@H](CC(N)=O)C(=O)N[C@H]2C(=O)N[C@H]3C(=O)N[C@H](C(=O)N[C@H](C(=O)O)c4cc(O)cc(O)c4-c4cc3ccc4O)[C@H](O)c3ccc(c(Cl)c3)Oc3cc2cc(c3O[C@@H]2O[C@H](CO)[C@@H](O)[C@H](O)[C@H]2O[C@H]2C[C@](C)(N)[C@H](O)[C@H](C)O2)Oc2ccc(cc2Cl)[C@H]1O gave an MIC of 0.25 µg/mL (broth dilution; 168).
COc1cccc(NCc2ccc(Oc3ccccn3)cc2)c1 has an MIC of 1.6 µg/mL.
With O=C(O)CN1C(=O)/C(=C/c2ccc(-c3ccc(N(c4ccccc4)c4ccccc4)cc3)cc2)NC1=S the MIC was 3.9 µg/mL (broth dilution; ATCC6633).
With CCCCCC[P+](/C=C(/c1ccccc1)c1cc(Cl)ccc1O)(CCCCCC)CCCCCC the MIC was 2 µM (21 h).
With Clc1ccccc1NCc1ccc(Oc2ccccn2)cc1 the MIC was 1.8 µg/mL.
For O=C1NC(=S)N/C1=C\c1ccc(-c2ccc(N(c3ccccc3)c3ccccc3)cc2)cc1, the MIC was greater than 1000 µg/mL (broth dilution; ATCC6633).
O=C(O)c1ccc(-n2cc(/C=N/N(Cc3ccccc3)Cc3ccccc3)c(-c3ccc(F)cc3)n2)cc1 has an MIC of 6.25 µg/mL (ATCC6623).
C/C=C(\C)c1cc(O)c(C)c(OC(=O)c2c(C)cc(O)c(Cl)c2O)c1 gave an MIC of 4 µg/mL (broth dilution; BS01).
